# PfG6PD inh – PfG6PD (Plasmodium falciparum) enzyme inhibition. PfGluPho enzyme, NADPH resazurin-diaphorase fluorescence. hit rate 0.78% among 350,000. inhibition, % at 20 µM;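 active = inhibition reaching at least a set limit at 20 µM in the primary screen, cut at about 59% in these data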;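 also: 0% = DMSO wells with substrate and 100% = DMSO wells lacking glucose-6-phosphate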
# HKDC1 inhibitor – blocks human hexokinase HKDC1 activity; Q2TB90; recombinant HKDC1, G6PDH/diaphorase resazurin coupled fluorescence; inhibition, % at 20 µM; hit rate 0.16% among 340,000; AID 493160;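 active = inhibition above about 35% when tested at 20 µM, limit read from the data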;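 also: plate controls were DMSO wells with enzyme for no effect and DMSO wells lacking enzyme for full effect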
# Target sequence (Q2TB90 whole entry, looked up): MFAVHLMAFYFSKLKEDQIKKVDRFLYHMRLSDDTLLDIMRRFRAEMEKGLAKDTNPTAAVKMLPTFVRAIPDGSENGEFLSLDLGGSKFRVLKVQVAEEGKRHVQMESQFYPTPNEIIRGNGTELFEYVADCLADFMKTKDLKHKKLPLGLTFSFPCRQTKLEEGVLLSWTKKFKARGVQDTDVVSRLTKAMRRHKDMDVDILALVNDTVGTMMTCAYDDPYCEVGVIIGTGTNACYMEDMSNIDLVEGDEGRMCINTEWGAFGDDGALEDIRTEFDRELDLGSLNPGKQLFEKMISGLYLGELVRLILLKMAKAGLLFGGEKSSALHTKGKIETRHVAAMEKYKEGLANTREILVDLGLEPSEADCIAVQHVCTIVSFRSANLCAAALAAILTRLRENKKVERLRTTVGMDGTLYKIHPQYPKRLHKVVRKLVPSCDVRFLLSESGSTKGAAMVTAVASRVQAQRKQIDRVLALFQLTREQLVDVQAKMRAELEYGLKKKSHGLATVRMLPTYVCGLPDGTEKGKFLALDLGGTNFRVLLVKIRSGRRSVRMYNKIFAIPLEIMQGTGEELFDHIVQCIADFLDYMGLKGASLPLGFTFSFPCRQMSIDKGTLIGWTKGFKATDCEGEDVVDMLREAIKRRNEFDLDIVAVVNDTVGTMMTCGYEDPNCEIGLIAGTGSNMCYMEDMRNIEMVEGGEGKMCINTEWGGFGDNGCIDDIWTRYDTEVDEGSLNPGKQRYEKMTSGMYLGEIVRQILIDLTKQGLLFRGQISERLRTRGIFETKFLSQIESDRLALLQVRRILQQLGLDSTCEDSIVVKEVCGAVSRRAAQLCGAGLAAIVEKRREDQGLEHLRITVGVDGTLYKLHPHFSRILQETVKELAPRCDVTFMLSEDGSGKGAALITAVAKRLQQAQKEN
#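 Incubation: 90 min at room temperature in dark / Material: recombinant HKDC1 (HK5) hexokinase enzyme, produced in-house / Quantity: enzyme 5 µg/mL final / Compound: one dose of 20 µM, 1% DMSO / Reagent: glucose and ATP substrates / Buffer or medium: Tris pH 8.0 buffer with MgCl2, Tween-20, BSA, BME / Technique: resorufin fluorescence at 613 nm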
# G6PDH CS – inhibits Leuconostoc G6PDH, flagging false hits in G6PDH-based assays; inhibition, % at 5 µM; Purified L. mesenteroides G6PDH, diaphorase/resazurin coupled fluorescence, 45 min; hit rate 0.12% among 200,000; AID 1020; in the data active = inhibition above about 50%
# Diaphorase inh – inhibits diaphorase or chemically oxidizes, flagging diaphorase assay artifacts; diaphorase resazurin-to-resorufin fluorescence, NADH, 16 min; bacterial (C. kluyveri) enzyme, not human; hit rate 0.69% among 190,000; inhibition, % at 20 µM; AID 1217;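 active = primary screen inhibition at 20 µM above a set limit, cut at about 50% in these data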;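 also: plate controls were DMSO with full reaction for no effect and wells lacking NADH for full effect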
#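 Assay system: diaphorase enzyme from Clostridium kluyveri; Input: enzyme working solution with 0.14 U/mL diaphorase; Timing: 16 min at room temperature; Technique: resorufin fluorescence, excitation 544 nm, emission 590 nm; Benchmarks: positive control minus NADH, DMSO neutral control.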
# Numbers without * were called inactive; . = no result given. A selection: hits, their analogues and other compounds. The true share with any hit is near 1.3%.
SMILES,PfG6PD inh,HKDC1 inhibitor,G6PDH CS,Diaphorase inh
CC(C)S(=O)(=O)C1=NSC2=NC(=O)/C(=C\c3ccc(-c4cccc(C(=O)O)c4)o3)C(=N)N21,-22,18,13,74*
C#CCOCCOCCOCCNc1nc(N2CCN(C(=O)CCCCCCCCCCNC(=O)[C@H](CCCCN)n3cc(C)nn3)CC2)nc(N2CCN(C(=O)CCCCCCCCCCNC(=O)[C@H](CCCCN)n3cc(CCCC(=O)O)nn3)CC2)n1,59*,-11,.,.
CCc1cc2c(=O)n(-c3ccccc3)c(=S)[nH]c2s1,44,-7,6,81*
CCN(CC)CCNC(=O)CSc1c2c(nc3cc(Cl)ccc13)CCCC2,4,5,6,53*
CC(C)N(CC#CCC(O)(c1ccccc1)C1CCCC1)CCO (configuration not stated),0,7,12,60*
O=c1c2ccccc2sn1-c1ccc(F)cc1,113*,3,.,.
CCOC(=O)c1ccc(N2C(=O)C=CC2=O)cc1,66*,-3,9,-1
O=[N+]([O-])c1cc(S(=O)(=O)NCCN2CCOCC2)ccc1Sc1nnnn1-c1ccccc1,1,9,5,24
C#CCOCCOCCOCCNc1nc(N2CCN(C(=O)CCCCCCCCCCNC(=O)Cn3cc(CCCCCN)nn3)CC2)nc(N2CCN(C(=O)CCCCCCCCCCNC(=O)Cn3cc(CCCCCN)nn3)CC2)n1,77*,-9,.,.
COc1ccc2cc(C(c3nnnn3C(C)(C)C)N3CCc4ccccc4C3)c(=O)[nH]c2c1 (configuration not stated),.,.,-22,52*
COc1ccc(C(=O)Nc2ccc(O)c3ccccc23)cc1,30,16,.,.
OC(c1ccccc1)(c1ccccc1)c1nccn1-c1ccccc1,9,-6,.,.
Cc1c(C(=O)O)c(C(=O)O)nc2ccc(N3CCOCC3)cc12,.,.,14,55*
Cc1nnc(SCc2cc(=O)[nH]c(=S)[nH]2)s1,-11,-2,10,64*
CCOC(=O)N1CCN(Cc2cc(Cl)c3cccnc3c2O)CC1,-2,-6,41,61*
COc1ccc(NC(=O)CC2Nc3cccc4cccc(c34)NC2=O)cc1 (configuration not stated),26,24,23,75*
O=C(COC(=O)c1ccc(Cl)c(S(=O)(=O)N2CCCCC2)c1)NC1CCCCC1,0,.,.,.
C[n+]1c(/C=C/c2ccc(O)cc2)ccc2ccccc21,12,3,.,.
COC(=O)CCCn1nc(NC(=O)COc2ccc(F)cc2)cc1C,6,-8,.,.
Cc1cc(N)ccc1-n1c(C)ccc1C,59*,15,11,25
O=C(CNc1ccc2ccccc2c1)N/N=C/c1cc2ccccc2nc1Cl,31,13,4,52*
COc1ccc(CNC(=O)CN2CCC(NC(=O)c3cccc(OC)c3)CC2)cc1,-2,-3,.,.
O=C1c2c(O)cc(O)cc2O[C@H](c2ccc(O)c(O)c2)[C@@H]1O,.,.,36,54*
Cc1ccc([C@H]2C[C@@H](O)[C@H](n3cc(-c4ccc(F)cc4)nn3)CN2C(=O)c2cccs2)cc1,1,.,.,.
O=C1Nc2c(Br)cccc2C1=O,-2,12,.,.
SMILES,PfG6PD inh,HKDC1 inhibitor,G6PDH CS,Diaphorase inh
CC[n+]1c(C)sc2cc(C)ccc21,39,-3,8,54*
CCOC(=O)c1ccc(NC(=O)c2ccc[n+]([O-])c2)cc1,4,-7,.,.
O=C(O)c1ccccc1N=Nc1c(O)[nH]c2ccc([N+](=O)[O-])cc12,-9,37*,.,.
CC(C)NC[C@@H](O)c1ccc(O)c(O)c1,52,5,63*,62*
CCNC(=O)c1ccc(NC(=O)CC2SC(N3CCCC3)=NC2=O)cc1 (configuration not stated),-15,-2,.,.
Cc1c(CC(=O)N2CCC(O)CC2)c(=O)oc2cc3c(cc12)CCC1(CCCCC1)O3,-3,.,.,.
COc1ccc(/C=N/NC(=O)c2cc(O)c(O)c(O)c2)cc1Cn1cc([N+](=O)[O-])cn1,53,16,7,66*
Cc1cc(Cl)ccc1OC(C)C(=O)Nc1ccc(C(=O)Nc2ccccc2C(=O)O)cc1 (configuration not stated),-26,4,.,.
Cc1ccc(N2C(N)=C(C#N)C(c3cccs3)C3=C2CC(C)(C)CC3=O)cc1 (configuration not stated),10,1,19,17
CCOC(=O)[C@@H]1[C@H]2COc3ccccc3[C@H]2N2C(=O)N(c3ccc(C(F)(F)F)cc3)C(=O)[C@]12C,21,-1,.,.
Cc1cc2occ(CC(=O)N(C)CC(=O)Nc3ccccc3C(F)(F)F)c2cc1C,14,-1,.,.
Cc1ccc2nc3c(cc(S(=O)(=O)c4ccccc4)c(=N)n3Cc3ccco3)c(=O)n2c1,5,1,-2,52*
Nc1nc2ccccc2n1/N=C/c1ccc2c(c1)OCO2,36,1,.,.
Cc1ccc(-c2cc(C(=O)O)c3cc(Br)ccc3n2)o1,75*,14,7,8
Cc1cc(Cl)ccc1OCCNC(=S)NC(=O)c1cccnc1,-27,-3,.,.
CC(C)c1nc2sc3c(NCc4ccccc4)ncnc3c2c2c1COC(C)(C)C2,-4,-8,-3,58*

# Screens deposited in PubChem by Sanford-Burnham Center for Chemical Genomics.
